Experimental data taken from the RNAGym collection of RNA variant scans (doi:10.1038/s41586-018-0170-7).

B1: tRNA (parent)
chain: GUUCCGUUGGCGUAAUGGUAACGCGUCUCCCUCCUAAGGAGAAGACUGCGGGUUCGAGUCCCGUACGGAACG

Variants of: B1
Experiment: yeast fitness, log relative to wild type (ln ratio); higher = fitter; tRNA-Arg(CCU), competitive growth, 37 C, 1 M NaCl
How it was run: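 In BY4742 missing the chromosomal gene, a combinatorial tRNA-Arg(CCU) variant library was maintained on a HIS3 centromeric plasmid. Selection ran ~6.5 generations (~26.5 h) in SC-HIS 1M NaCl at 37 °C, following 4 generations in SC-HIS at 30 °C, with three outputs per input and variant counts by 125 bp paired-end Illumina sequencing. Fitness is the natural log of a genotype's generations relative to the wild type's, with generations taken as inverse-variance-weighted, OD-scaled log2 output/input frequency.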

Variant | yeast fitness (ln)
AGUCCGUUGGCGUAAUGGUAACGCGUUUCCCUCCUAAGGAGAAGACUGCGGGUUCGAGUCCCGUACGGGUCG [G1A U2G C27U A69G A70U] | -0.188
AGUCCGUUGGCGUAAUGGUAACGCGUUUCCCUCCUAAGGAGAAGACUGCGGGUUCGAGUCCCGUACGGGGCG [G1A U2G C27U A69G A70G] | -0.242
AGUCCGUUGGCGUAAUGGUAACGCGUUUCCCUCCUAAGGAGAAGAUUGCGGGUUCGAGUCCCGUAUGGGAUG [G1A U2G C27U C46U C66U A69G C71U] | -0.307
AGUCCGUUGGCGUAAUGGUAACGCGUUUCCCUCCUAAGGAGAAGAUUGCGGGUUCGAGUCCCGUACGGGGUG [G1A U2G C27U C46U A69G A70G C71U] | -0.292
AGUCCGUUGGCGUAAUGGUAACGCGUUUCCCUCCUAAGGAGAAGAUUGCGGGUUCGAGUCCCGUACGGGUUG [G1A U2G C27U C46U A69G A70U C71U] | -0.18
AGUCCGUUGGCGUAAUGGUAACGCGUUUCCCUCCUAAGGAGACGACUGCGGGUUCGAGUCCCGUAUGGAACG [G1A U2G C27U A43C C66U] | -0.123
AGUCCGUUGGCGUAAUGGUAACGCGUUUCCCUCCUAAGGAGAAGAUUGCGGGUUCGAGUCCCGUACGGAUUG [G1A U2G C27U C46U A70U C71U] | -0.0144
AGUCCGUUGGCGUAAUGGUAACGCGUUUCCCUCCUAAGGAGAAGACUGCGGGUUCGAGUCCCGUACGGAUUG [G1A U2G C27U A70U C71U] | -0.0262
AGUCCGUUGGCGUAAUGGUAACGCGUUUCCCUCCUAAGGAGAAGAUUGCGGGUUCGAGUCCCGUAAGGGUUG [G1A U2G C27U C46U C66A A69G A70U C71U] | -0.476
AGUCCGUUGGCGUAAUGGUAACGCGUUUCCCUCCUAAGGAGACGAUUGCGGGUUCGAGUCCCGUAAGGAUUG [G1A U2G C27U A43C C46U C66A A70U C71U] | -0.35
AGUCCGUUGGCGUAAUGGUAACGCGUUUCCCUCCUAAGGAGACGACUGCGGGUUCGAGUCCCGUAUGGGGUG [G1A U2G C27U A43C C66U A69G A70G C71U] | -0.294
AGUCCGUUGGCGUAAUGGUAACGCGUUUCCCUCCUAAGGAGACGAUUGCGGGUUCGAGUCCCGUAUGGAACG [G1A U2G C27U A43C C46U C66U] | -0.231
AGUCCGUUGGCGUAAUGGUAACGCGUUUCCCUCCUAAGGAGACGACUGCGGGUUCGAGUCCCGUAUGGAGUG [G1A U2G C27U A43C C66U A70G C71U] | -0.383
AGUCCGUUGGCGUAAUGGUAACGCGUUUCCCUCCUAAGGAGACGACUGCGGGUUCGAGUCCCGUAUGGAUCG [G1A U2G C27U A43C C66U A70U] | -0.282
AGUCCGUUGGCGUAAUGGUAACGCGUUUCCCUCCUAAGGAGACGACUGCGGGUUCGAGUCCCGUAUGGAGCG [G1A U2G C27U A43C C66U A70G] | -0.315
AGUCCGUUGGCGUAAUGGUAACGCGUUUCCCUCCUAAGGAGAAGAUUGCGGGUUCGAGUCCCGUAAGGAAUG [G1A U2G C27U C46U C66A C71U] | -0.0936
AGUCCGUUGGCGUAAUGGUAACGCGUUUCCCUCCUAAGGAGACGAUUGCGGGUUCGAGUCCCGUACGGAAUG [G1A U2G C27U A43C C46U C71U] | -0.0914
AGUCCGUUGGCGUAAUGGUAACGCGUUUCCCUCCUAAGGAGAAGAUUGCGGGUUCGAGUCCCGUAUGGAUCG [G1A U2G C27U C46U C66U A70U] | -0.123
AGUCCGUUGGCGUAAUGGUAACGCGUUUCCCUCCUAAGGAGAAGAUUGCGGGUUCGAGUCCCGUAUGGAGCG [G1A U2G C27U C46U C66U A70G] | -0.167

Variant | yeast fitness (ln)
AGUCCGUUGGCGUAAUGGUAACGCGUUUCCCUCCUAAGGAGACGACUGCGGGUUCGAGUCCCGUAUGGGUCG [G1A U2G C27U A43C C66U A69G A70U] | -0.363
AGUCCGUUGGCGUAAUGGUAACGCGUUUCCCUCCUAAGGAGACGACUGCGGGUUCGAGUCCCGUAUGGGGCG [G1A U2G C27U A43C C66U A69G A70G] | -0.492
AGUCCGUUGGCGUAAUGGUAACGCGUUUCCCUCCUAAGGAGAAGAUUGCGGGUUCGAGUCCCGUAAGGAGCG [G1A U2G C27U C46U C66A A70G] | -0.195
AGUCCGUUGGCGUAAUGGUAACGCGUUUCCCUCCUAAGGAGAAGAUUGCGGGUUCGAGUCCCGUAAGGAUCG [G1A U2G C27U C46U C66A A70U] | -0.138
AGUCCGUUGGCGUAAUGGUAACGCGUUUCCCUCCUAAGGAGAAGAUUGCGGGUUCGAGUCCCGUAUGGAAUG [G1A U2G C27U C46U C66U C71U] | -0.21
AGUCCGUUGGCGUAAUGGUAACGCGUUUCCCUCCUAAGGAGACGAUUGCGGGUUCGAGUCCCGUAAGGAUCG [G1A U2G C27U A43C C46U C66A A70U] | -0.175
AGUCCGUUGGCGUAAUGGUAACGCGUUUCCCUCCUAAGGAGAAGAUUGCGGGUUCGAGUCCCGUACGGAAUG [G1A U2G C27U C46U C71U] | -0.159
AGUCCGUUGGCGUAAUGGUAACGCGUUUCCCUCCUAAGGAGACGACUGCGGGUUCGAGUCCCGUAAGGGGUG [G1A U2G C27U A43C C66A A69G A70G C71U] | -0.472
AGUCCGUUGGCGUAAUGGUAACGCGUUUCCCUCCUAAGGAGAAGAUUGCGGGUUCGAGUCCCGUACGGAGUG [G1A U2G C27U C46U A70G C71U] | -0.503
AGUCCGUUGGCGUAAUGGUAACGCGUUUCCCUCCUAAGGAGAAGACUGCGGGUUCGAGUCCCGUACGGAGUG [G1A U2G C27U A70G C71U] | -0.371
AGUCCGUUGGCGUAAUGGUAACGCGUUUCCCUCCUAAGGAGAAGACUGCGGGUUCGAGUCCCGUACGGAGCG [G1A U2G C27U A70G] | -0.142
AGUCCGUUGGCGUAAUGGUAACGCGUUUCCCUCCUAAGGAGAAGACUGCGGGUUCGAGUCCCGUACGGAUCG [G1A U2G C27U A70U] | -0.33
AGUCCGUUGGCGUAAUGGUAACGCGUUUCCCUCCUAAGGAGACGAUUGCGGGUUCGAGUCCCGUAUGGGGUG [G1A U2G C27U A43C C46U C66U A69G A70G C71U] | -0.3
AGUCCGUUGGCGUAAUGGUAACGCGUUUCCCUCCUAAGGAGAAGAUUGCGGGUUCGAGUCCCGUAAGGAACG [G1A U2G C27U C46U C66A] | -0.0584
AGUCCGUUGGCGUAAUGGUAACGCGUUUCCCUCCUAAGGAGAAGAUUGCGGGUUCGAGUCCCGUAUGGAACG [G1A U2G C27U C46U C66U] | -0.185
AGUCCGUUGGCGUAAUGGUAACGCGUUUCCCUCCUAAGGAGACGACUGCGGGUUCGAGUCCCGUAAGGAGUG [G1A U2G C27U A43C C66A A70G C71U] | -0.317
AGUCCGUUGGCGUAAUGGUAACGCGUUUCCCUCCUAAGGAGAAGAUUGCGGGUUCGAGUCCCGUAAGGAGUG [G1A U2G C27U C46U C66A A70G C71U] | -0.203
AGUCCGUUGGCGUAAUGGUAACGCGUUUCCCUCCUAAGGAGAAGAUUGCGGGUUCGAGUCCCGUAAGGGGUG [G1A U2G C27U C46U C66A A69G A70G C71U] | -0.247
